Reference: ChEMBL document CHEMBL5316316, “Designing Synthetic, Sulfated Glycosaminoglycan Mimetics That Are Orally Bioavailable and Exhibiting In Vivo Anticancer Activity” (J Med Chem, 2023)
Active and inactive are the calls of the source. The calls are words filed in the database; no cut-off is given here.

What was measured:
[1] = test system: HT-29; test: Cytotoxicity against human HT-29 cells assessed as reduction in cell viability incubated for 60 to 72 hrs by MTT assay; format: toxicity, cell-based; settings: time 60-72 hrs
How it was run: (§1)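 HT-29 monolayer cells were seeded at about 2.5 × 10^3 per well in DMEM:F12 with 10% FBS and incubated overnight at 37 °C, 5% CO2. Compound was added for 60–72 h. MTT (5 mg/mL in PBS) was added for 2–3 h, crystals were dissolved in DMSO and absorbance read at 590 nm. Results are percent of vehicle control, at least three replicates.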

[2] = test system: Plasma; test: Anticoagulant activity in pooled human plasma assessed as prolongation of activated partial thromboplastin time incubated for 4 mins by coagulometer analysis; format: functional, cell-free
How it was run: (§2)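 Pooled normal citrated human plasma (90 μL) mixed with 10 μL compound and 100 μL prewarmed ellagic acid APTT reagent, incubated 4 min at 37 °C, then recalcified with 100 μL prewarmed 25 mM CaCl2. Clot time read on a fibrometer (one-stage recalcification). Water blank gave the baseline. Concentration doubling APTT came from a quadratic trend-line fit.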

[3] = test system: Plasma; test: Anticoagulant activity in pooled human plasma assessed as prolongation of activated partial thromboplastin time at 900 uM incubated for 4 mins by coagulometer analysis; format: functional; how it was run: as §2
[4] = test system: HT-29; test: Anticancer activity against human HT-29 cells assessed as inhibition of LGR5 expression level; format: functional, cell-based
[5] = test system: HT-29; test: Anticancer activity against human HT-29 cells assessed as inhibition of CD133+ expression level; format: functional, cell-based
[6] = test system: HT-29; test: Antitumor activity against human HT-29 cells xenografted in NCR nude mouse assessed as reduction in tumor growth at 100 mg/kg, ip administered 3 times a week for 3 weeks; format: functional, organism-based
[7] = Cytotoxicity against human HT-29 cells assessed as inhibition of spheroid growth; settings: HT-29 cell spheroids
[8] = test system: HT-29; test: Anticancer activity against human HT-29 cells assessed as inhibition of CXCR4+ expression level; format: functional, cell-based
[9] = test system: HT-29; test: Anticancer activity against human HT-29 cells assessed as inhibition of DCAMLK1 expression level; format: functional, cell-based
[10] = test system: HT-29; test: Cytotoxicity against human HT-29 cells assessed as reduction in cell viability at 100 uM incubated for 60 to 72 hrs by MTT assay; format: toxicity, cell-based; settings: ht-29, 100 µM, time 60-72 hrs; how it was run: as §1
[11] = test system: Mus musculus; test: Antithrombotic activity in ICR mouse model of tail-bleeding assessed as increase in blood loss at 100 mg/kg, iv
[12] = test system: Plasma; test: Anticoagulant activity in human plasma assessed as prolongation of activated partial thromboplastin time by measuring concentration required to double APTT incubated for 4 mins by coagulometer analysis; format: functional, cell-free; how it was run: as §2
[13] = test system: HT-29; test: Antitumor activity against human HT-29 cells xenografted in NCR nude mouse assessed as decrease in DCAMKL1 expression at 100 mg/kg, ip administered 3 times a week for 4.6 weeks by Western blot analysis; format: functional, organism-based
How it was run: (§3)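 Mice were randomized to 100 mg/kg IP three times/week for 4.6 weeks (14 doses). Tumors (n = 2/group) were dissociated and analysed by Western blot for LGR5, DCAMLK1 and BMI-1, and by flow cytometry for CD133+/CXCR4+ cells.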

[14] = test system: HT-29; test: Antitumor activity against human HT-29 cells xenografted in NCR nude mouse assessed as decrease in LGR5 expression at 100 mg/kg, ip administered 3 times a week for 4.6 weeks by Western blot analysis; format: functional, organism-based; how it was run: as §3
[15] = test system: HT-29; test: Cytotoxicity against human HT-29 cells assessed as reduction in cell viability at 400 uM incubated for 60 to 72 hrs by MTT assay; format: toxicity, cell-based; settings: ht-29, 400 µM, time 60-72 hrs; how it was run: as §1
[16] = test system: HT-29; test: Antitumor activity against human HT-29 cells xenografted in NCR nude mouse assessed as decrease in BMI-1 expression at 100 mg/kg, ip administered 3 times a week for 4.6 weeks by Western blot analysis; format: functional, organism-based; how it was run: as §3

SMILES	Activity [1]	Activity [2]	APTT [3] [s]	Activity [4]	Activity [5]	Activity [6]	IC50 [7] [µM]	Activity [8]	Activity [9]	Activity [10]	Activity [11]	Activity [12]	Activity [13]	Activity [14]	Activity [15]	Activity [16]
O=c1c(OS(=O)(=O)[O-])c(-c2ccc(OS(=O)(=O)[O-])c(OS(=O)(=O)[O-])c2)oc2cc(OS(=O)(=O)[O-])cc(OCCCOc3cc(OS(=O)(=O)[O-])cc4oc(-c5ccc(OS(=O)(=O)[O-])c(OS(=O)(=O)[O-])c5)c(OS(=O)(=O)[O-])c(=O)c34)c12.[Na+].[Na+].[Na+].[Na+].[Na+].[Na+].[Na+].[Na+]	Non-Toxic	Dose-Dependent Effect	68	Active	Active	Active	29.6	Active	Active	–	–	–	–	–	–	–
O=c1c(OS(=O)(=O)[O-])c(-c2ccc(OS(=O)(=O)[O-])cc2OS(=O)(=O)[O-])oc2cc(OS(=O)(=O)[O-])cc(OCC3CCC(COc4cc(OS(=O)(=O)[O-])cc5oc(-c6ccc(OS(=O)(=O)[O-])cc6OS(=O)(=O)[O-])c(OS(=O)(=O)[O-])c(=O)c45)CC3)c12.[Na+].[Na+].[Na+].[Na+].[Na+].[Na+].[Na+].[Na+] (stereo not drawn)	Non-Toxic	–	–	–	–	–	17.9	–	–	–	–	–	–	–	–	–
CC(C)CCC[C@@H](C)[C@H]1CC[C@H]2[C@@H]3CC=C4C[C@@H](OCCCCCCCCOc5cc(-c6oc7cc(OS(=O)(=O)[O-])cc(OCCCOc8cc(OS(=O)(=O)[O-])cc9oc(-c%10ccc(OS(=O)(=O)[O-])c(OS(=O)(=O)[O-])c%10)c(OS(=O)(=O)[O-])c(=O)c89)c7c(=O)c6OS(=O)(=O)[O-])ccc5OS(=O)(=O)[O-])CC[C@]4(C)[C@H]3CC[C@]12C.[Na+].[Na+].[Na+].[Na+].[Na+].[Na+].[Na+]	–	Dose-Dependent Effect	–	–	–	–	0.8	–	–	Toxic	Active	Active	–	–	–	–
CC(C)CCC[C@@H](C)[C@H]1CC[C@H]2[C@@H]3CC=C4C[C@@H](OCCCCCOc5cc(-c6oc7cc(OS(=O)(=O)[O-])cc(OCCCOc8cc(OS(=O)(=O)[O-])cc9oc(-c%10ccc(OS(=O)(=O)[O-])c(OS(=O)(=O)[O-])c%10)c(OS(=O)(=O)[O-])c(=O)c89)c7c(=O)c6OS(=O)(=O)[O-])ccc5OS(=O)(=O)[O-])CC[C@]4(C)[C@H]3CC[C@]12C.[Na+].[Na+].[Na+].[Na+].[Na+].[Na+].[Na+]	–	Dose-Dependent Effect	–	–	–	–	11.5	–	–	–	–	Active	Active	Active	Toxic	Active
